Test results: ChEMBL document CHEMBL1146581, “Induction of apoptosis by xanthones from mangosteen in human leukemia cell lines” (J Nat Prod, 2003)
Calls of active or inactive are those of the source. The calls are words filed in the database; no cut-off is given here.

Experiments:
[1] = tested on: HL-60; assay: Cytotoxicity against human HL60 cells assessed as cell viability after 72 hrs by Trypan blue exclusion test; format: functional, cell-based; conditions: HL-60, 72 h
Procedure, shortened: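 HL60 (RIKEN Cell Bank) in RPMI-1640 with 10% heat-inactivated FBS, seeded at 1 × 10^5/mL. Exposed for 72 h to 5–40 µM compound added in DMSO (final 0.1% v/v). Viable cells counted by trypan blue dye exclusion. IC50 read from concentration–growth curves. Means ± SD of three experiments.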

[2] = tested on: K562; assay: Cytotoxicity against human K562 cells assessed as cell viability at 10 uM after 72 hrs by Trypan blue exclusion test; format: functional, cell-based
Procedure, shortened: (§1)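 Leukemia lines (RIKEN Cell Bank) grown in RPMI-1640 with 10% heat-inactivated FBS. Growth curves were followed at 1, 2, 5 and 10 µM compound delivered in DMSO (final 0.1% v/v), with untreated controls. Viable cell number counted by trypan blue dye exclusion in a counting chamber.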

[3] = tested on: NB-4; assay: Cytotoxicity against human NB4 cells assessed as cell viability at 10 uM after 72 hrs by Trypan blue exclusion test; format: functional, cell-based; procedure, shortened: as §1
[4] = tested on: U-937; assay: Cytotoxicity against human U937 cells assessed as cell viability at 10 uM after 72 hrs by Trypan blue exclusion test; format: functional, cell-based; procedure, shortened: as §1
[5] = tested on: K562; assay: Cytotoxicity against human K562 cells assessed as cell viability at 5 uM after 72 hrs by Trypan blue exclusion test; format: functional, cell-based; procedure, shortened: as §1
[6] = tested on: NB-4; assay: Cytotoxicity against human NB4 cells assessed as cell viability at 5 uM after 72 hrs by Trypan blue exclusion test; format: functional, cell-based; procedure, shortened: as §1
[7] = tested on: U-937; assay: Cytotoxicity against human U937 cells assessed as cell viability at 5 uM after 72 hrs by Trypan blue exclusion test; format: functional, cell-based; procedure, shortened: as §1
[8] = tested on: PBMC; assay: Cytotoxicity against concanavalin A-stimulated human PBMC cells at 10 uM after 72 hrs by Trypan blue exclusion test; format: cell-based
Procedure, shortened: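 Lymphocytes from healthy donors in RPMI-1640 with 10% heat-inactivated FBS, stimulated with concanavalin-A (75 µg/mL) for 48 h, then exposed to compound in DMSO (final 0.1% v/v). Viable cells counted by trypan blue dye exclusion in a counting chamber.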

[9] = tested on: HL-60; assay: Induction of apoptosis in human HL60 cells assessed as nuclear condensation and fragmentation at 10 uM after 24 hrs using Hoechst stain by fluorescence microscopy; format: functional, cell-based
Procedure, shortened: (§2)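 Cells treated 24 h at 10 µM. Hoechst 33342 was added to the medium at 5 µg/mL for 30 min. Cells were then washed in PBS and nuclear condensation/fragmentation was scored by fluorescence microscopy (×400).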

[10] = tested on: K562; assay: Induction of apoptosis in human K562 cells assessed as nuclear condensation and fragmentation at 10 uM after 24 hrs using Hoechst stain by fluorescence microscopy; format: functional, cell-based; procedure, shortened: as §2
[11] = tested on: NB-4; assay: Induction of apoptosis in human NB4 cells assessed as nuclear condensation and fragmentation at 10 uM after 24 hrs using Hoechst stain by fluorescence microscopy; format: functional, cell-based; procedure, shortened: as §2
[12] = tested on: U-937; assay: Induction of apoptosis in human U937 cells assessed as nuclear condensation and fragmentation at 10 uM after 24 hrs using Hoechst stain by fluorescence microscopy; format: functional, cell-based; procedure, shortened: as §2
[13] = tested on: HL-60; assay: Induction of apoptosis in human HL60 cells assessed as DNA ladder formation at 10 uM after 24 hrs by agarose gel electrophoresis; format: functional, cell-based
[14] = tested on: K562; assay: Induction of apoptosis in human K562 cells assessed as DNA ladder formation at 10 uM after 24 hrs by agarose gel electrophoresis; format: functional, cell-based
[15] = tested on: NB-4; assay: Induction of apoptosis in human NB4 cells assessed as DNA ladder formation at 10 uM after 24 hrs by agarose gel electrophoresis; format: functional, cell-based
[16] = tested on: U-937; assay: Induction of apoptosis in human U937 cells assessed as DNA ladder formation at 10 uM after 24 hrs by agarose gel electrophoresis; format: functional, cell-based
[17] = tested on: HL-60; assay: Induction of apoptosis in human HL60 cells assessed as caspase 3 activation at 10 uM by Western blot; format: functional, cell-based
Procedure, shortened: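 HL60 treated with 10 µM over a time course. Lysis was in Tris pH 7.4/NP-40/deoxycholate/SDS buffer with protease inhibitors, 30 min on ice. 10 µg protein was run on a 5–20% SDS gradient gel and blotted to PVDF. The blot was probed overnight at 4 °C with rabbit anti-caspase-3, then HRP anti-rabbit, and detected by ECL. Pro (32 kD) and active (19/17 kD) forms were read.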

## CC(C)=CCc1c(O)cc2oc3cc(O)c(O)c(CC=C(C)C)c3c(=O)c2c1O
[1]
  IC50: 6.1 µM

## COc1cc2oc3cc(O)c(OC)c(CC=C(C)C)c3c(=O)c2c(O)c1CC=C(C)C
[1]
  IC50: 7.6 µM

## COc1cc2oc3ccc(O)cc3c(=O)c2c(O)c1CC=C(C)C
[1]
  IC50: 23.6 µM

## CC(C)=CCc1c(O)cc2oc3c(CC=C(C)C)c(O)c(O)c(CC=C(C)C)c3c(=O)c2c1O [GARCINONE E]
[1]
  IC50: 15 µM

## CC(C)=CCC/C(C)=C/Cc1c(O)cc2oc3c(O)cccc3c(=O)c2c1O [MANGOSTINONE]
[1]
  IC50: 19 µM

## COc1c(O)cc2oc3cc(O)c(CC=C(C)C)c(O)c3c(=O)c2c1CC=C(C)C [MANGOSTIN]
[1]
  IC50: 6.8 µM
[2]
  Activity: Active
[3]
  Activity: Active
[4]
  Activity: Active
[5]
  Activity: Active
[6]
  Activity: Active
[7]
  Activity: Active
[8]
  Activity: Non-toxic
[9]
  Activity: Active
[10]
  Activity: Active
[11]
  Activity: Active
[12]
  Activity: Active
[13]
  Activity: Active
[14]
  Activity: Active
[15]
  Activity: Active
[16]
  Activity: Active
[17]
  Activity: Active
